This note sets out measurements from ChEMBL document CHEMBL1144399, “Peptoid-peptide hybrids as potent novel melanocortin receptor ligands” (J Med Chem, 2005).

What all share (assay type): cell-based, HEK293
The target in assay [1] is T1, Melanocortin receptor 3 (Homo sapiens, UniProt P41968). Description: Effective concentration against human melanocortin receptor-3 expressed in 293 HEK cells. A digest of the protocol:
(§1)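 LacZ reporter-gene activation assay in HEK293 cells expressing human MC3, human MC4 or mouse MC5 receptor. Dose-response curves run up to 30 µM. EC50 reported as -log(EC50) (M) with 95% confidence ranges. Incomplete or absent curves at 30 µM were not assigned values.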

Assay [2] deals with T2, Melanocortin receptor 4 (Homo sapiens, UniProt P32245). Nature of the assay: Effective concentration against human melanocortin receptor-4 expressed in 293 HEK cells. A digest of the protocol:
as §1

Assay [3] addresses T3, Melanocortin receptor 5 (Mus musculus, UniProt P41149). Description: Effective concentration against mouse melanocortin receptor-5 expressed in 293 HEK cells. A digest of the protocol: as §1
In assay [4] the target is T1, Melanocortin receptor 3. Nature of the assay: Displacement of [125I]NDP-MSH from human melanocortin receptor-3 expressed in 293 HEK cells. A digest of the protocol: (§2)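 Radioligand competition with [125I]-NDP-MSH on HEK293 cells expressing human MC3, human MC4 or mouse MC5 receptor. Ligands up to 30 µM. IC50 reported as -log(IC50) (M) with 95% confidence ranges. Ligands without activation activity were tested only at a single 30 µM concentration.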
In general terms: Loss of bound radioactivity is the signal in a displacement assay; it reports binding, not function.

Assay [5] has as its target T2, Melanocortin receptor 4. Description: Displacement of [125I]NDP-MSH from human melanocortin receptor-4 expressed in 293 HEK cells. A digest of the protocol: as §2
The target of assay [6] is T3, Melanocortin receptor 5. Nature of the assay: Displacement of [125I]NDP-MSH from mouse melanocortin receptor-5 expressed in 293 HEK cells. A digest of the protocol: as §2

T2 sequence (P32245 whole entry): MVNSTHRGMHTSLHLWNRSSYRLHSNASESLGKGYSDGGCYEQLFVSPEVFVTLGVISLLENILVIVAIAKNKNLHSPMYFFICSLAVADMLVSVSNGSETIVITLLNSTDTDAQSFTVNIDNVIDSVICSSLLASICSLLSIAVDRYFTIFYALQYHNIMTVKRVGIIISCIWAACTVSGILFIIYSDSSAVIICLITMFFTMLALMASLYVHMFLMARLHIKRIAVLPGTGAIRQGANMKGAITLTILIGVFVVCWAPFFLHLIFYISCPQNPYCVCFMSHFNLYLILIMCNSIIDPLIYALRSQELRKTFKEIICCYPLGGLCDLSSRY
T1 sequence (P41968 whole entry): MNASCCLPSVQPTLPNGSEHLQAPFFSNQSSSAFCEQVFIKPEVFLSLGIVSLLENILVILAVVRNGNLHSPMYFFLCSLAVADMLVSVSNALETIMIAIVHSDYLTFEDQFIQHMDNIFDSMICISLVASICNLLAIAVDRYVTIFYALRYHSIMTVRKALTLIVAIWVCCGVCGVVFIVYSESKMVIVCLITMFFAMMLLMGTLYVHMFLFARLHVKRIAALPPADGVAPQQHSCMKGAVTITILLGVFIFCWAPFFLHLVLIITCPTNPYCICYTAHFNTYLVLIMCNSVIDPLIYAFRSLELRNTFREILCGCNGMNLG
T3 sequence (P41149 whole entry): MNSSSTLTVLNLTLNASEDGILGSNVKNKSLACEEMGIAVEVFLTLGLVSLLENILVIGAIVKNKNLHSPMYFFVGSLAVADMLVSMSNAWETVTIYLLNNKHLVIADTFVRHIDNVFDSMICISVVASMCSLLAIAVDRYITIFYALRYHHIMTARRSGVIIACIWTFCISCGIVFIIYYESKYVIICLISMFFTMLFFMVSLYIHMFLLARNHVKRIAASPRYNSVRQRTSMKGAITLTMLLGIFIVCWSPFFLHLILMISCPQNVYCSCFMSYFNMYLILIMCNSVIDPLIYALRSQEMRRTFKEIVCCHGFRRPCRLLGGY

For `CCCC[C@H](NC(C)=O)C(=O)NCC(=O)N[C@@H](CCCCN)C(=O)N[C@H](Cc1ccccc1)C(=O)N(CCCNC(=N)N)CC(=O)N(CCc1c[nH]c2ccccc12)CC(=O)NCC(N)=O`, the half-maximal effective concentration (EC50) at Melanocortin receptor 3 [1] is 158 nM; at Melanocortin receptor 4 [2] it was 79.4 nM; at Melanocortin receptor 5 [3] it was 15.8 nM. The IC50 was 2000 nM on Melanocortin receptor 3 [4], 79.4 nM at Melanocortin receptor 4 [5] and 1000 nM at Melanocortin receptor 5 [6].
For `CCCC[C@H](NC(C)=O)C(=O)NCC(=O)N[C@@H](CCCCN)C(=O)N[C@H](Cc1ccccc1)C(=O)N(CCCNC(=N)N)CC(=O)N[C@@H](Cc1c[nH]c2ccccc12)C(=O)NCC(N)=O`, the values for the concentration giving a half-maximal response (EC50) at Melanocortin receptor 3 [1], at Melanocortin receptor 4 [2] and at Melanocortin receptor 5 [3] were 3980 nM, 631 nM and 251 nM, respectively. Besides, the results for the IC50 at Melanocortin receptor 3 [4], at Melanocortin receptor 4 [5] and on Melanocortin receptor 5 [6] were 5010 nM, 398 nM and 3160 nM, respectively.
As to `CCCCN(CC(=O)NCC(=O)N[C@@H](CCCCN)C(=O)N[C@H](Cc1ccccc1)C(=O)N[C@@H](CCCNC(=N)N)C(=O)N(CC(=O)NCC(N)=O)Cc1c[nH]c2ccccc12)C(C)=O`, the values for the EC50 at Melanocortin receptor 3 [1], at Melanocortin receptor 4 [2] and at Melanocortin receptor 5 [3] were 794 nM, 631 nM and 3980 nM, respectively. Besides, the IC50 is 1260 nM on Melanocortin receptor 3 [4], 794 nM at Melanocortin receptor 4 [5] and 1580 nM at Melanocortin receptor 5 [6].
As to `CCCC[C@H](NC(C)=O)C(=O)NCC(=O)N(CCCCN)CC(=O)N[C@H](Cc1ccccc1)C(=O)N[C@@H](CCCN=C(N)N)C(=O)N(CC(=O)NCC(N)=O)Cc1c[nH]c2ccccc12`, the results for the EC50 on Melanocortin receptor 3 [1], at Melanocortin receptor 4 [2] and on Melanocortin receptor 5 [3] were 5010 nM, 1260 nM and 2000 nM, respectively. For the same molecule, the figures for the IC50 on Melanocortin receptor 3 [4], at Melanocortin receptor 4 [5] and at Melanocortin receptor 5 [6] were 794 nM, 158 nM and 631 nM, respectively.
In the case of `CCCC[C@H](NC(C)=O)C(=O)NCC(=O)N[C@@H](CCCCN)C(=O)N[C@H](Cc1ccccc1)C(=O)N[C@@H](CCCN=C(N)N)C(=O)N(CCc1c[nH]c2ccccc12)CC(=O)NCC(N)=O`, the EC50 at Melanocortin receptor 3 [1] was 2000 nM; at Melanocortin receptor 4 [2], 316 nM; on Melanocortin receptor 5 [3] it was 2000 nM. Moreover, the results for the IC50 on Melanocortin receptor 3 [4], on Melanocortin receptor 4 [5] and on Melanocortin receptor 5 [6] were 7940 nM, 316 nM and 10000 nM, respectively.
Take `CCCCN(CC(=O)NCC(=O)N(CCCCN)CC(=O)N[C@H](Cc1ccccc1)C(=O)N[C@@H](CCCNC(=N)N)C(=O)N[C@@H](Cc1c[nH]c2ccccc12)C(=O)NCC(N)=O)C(C)=O`: the EC50 on Melanocortin receptor 3 [1] is 2000 nM; at Melanocortin receptor 4 [2], 63.1 nM; on Melanocortin receptor 5 [3], 7940 nM. Besides, the IC50 is 1260 nM at Melanocortin receptor 3 [4], 63.1 nM on Melanocortin receptor 4 [5] and 794 nM at Melanocortin receptor 5 [6].
Regarding `CCCC[C@H](NC(C)=O)C(=O)NCC(=O)N[C@@H](CCCCN)C(=O)N[C@H](Cc1ccccc1)C(=O)N(CCCNC(=N)N)CC(=O)N(CC(=O)NCC(N)=O)Cc1c[nH]c2ccccc12`, the EC50 at Melanocortin receptor 3 [1] was 631 nM; at Melanocortin receptor 4 [2] it was 158 nM; on Melanocortin receptor 5 [3] it was 100 nM. Also, the IC50 at Melanocortin receptor 3 [4] was 5010 nM; at Melanocortin receptor 4 [5] it was 316 nM; at Melanocortin receptor 5 [6], 2000 nM.
On to `CCCCN(CC(=O)NCC(=O)N[C@@H](CCCCN)C(=O)N[C@H](Cc1ccccc1)C(=O)N(CCCN=C(N)N)CC(=O)N(CCc1c[nH]c2ccccc12)CC(=O)NCC(N)=O)C(C)=O`, for which the 50% effective concentration (EC50) at Melanocortin receptor 3 [1] was 158 nM; on Melanocortin receptor 4 [2] it was 100 nM; on Melanocortin receptor 5 [3], 316 nM. The IC50 on Melanocortin receptor 3 [4] is 3160 nM; on Melanocortin receptor 4 [5], 251 nM; at Melanocortin receptor 5 [6], 1260 nM.
In the case of `CCCC[C@H](NC(C)=O)C(=O)NCC(=O)N[C@@H](CCCCN)C(=O)N[C@H](Cc1ccccc1)C(=O)N(CCCCNC(=N)N)CC(=O)N(CCc1c[nH]c2ccccc12)CC(=O)NCC(N)=O`, the EC50 at Melanocortin receptor 3 [1] is 501 nM; on Melanocortin receptor 4 [2] it was 251 nM; at Melanocortin receptor 5 [3] it was 12.6 nM. For the same molecule, the concentration for half-maximal inhibition (IC50) at Melanocortin receptor 3 [4] is 631 nM; on Melanocortin receptor 4 [5] it was 158 nM; on Melanocortin receptor 5 [6], 501 nM.
For `CCCC[C@H](NC(C)=O)C(=O)NCC(=O)N[C@@H](CCCCN)C(=O)N[C@H](Cc1ccccc1)C(=O)N[C@@H](CCCN=C(N)N)C(=O)N(CC(=O)NCC(N)=O)Cc1c[nH]c2ccccc12`, the concentration giving a half-maximal response (EC50) was 316 nM at Melanocortin receptor 3 [1], 158 nM at Melanocortin receptor 4 [2] and 251 nM on Melanocortin receptor 5 [3]. The IC50 is 501 nM at Melanocortin receptor 3 [4], 251 nM at Melanocortin receptor 4 [5] and 794 nM at Melanocortin receptor 5 [6].
The molecule `CCCCN(CC(=O)NCC(=O)N[C@@H](CCCCN)C(=O)N[C@H](Cc1ccccc1)C(=O)N(CCCN=C(N)N)CC(=O)N(CC(=O)NCC(N)=O)Cc1c[nH]c2ccccc12)C(C)=O` showed an EC50 on Melanocortin receptor 4 [2] of 501 nM. For the same molecule, the IC50 at Melanocortin receptor 3 [4] is 7940 nM; at Melanocortin receptor 4 [5], 794 nM; on Melanocortin receptor 5 [6], 3160 nM.
For the molecule `CCCCN(CC(=O)NCC(=O)N(CCCCN)CC(=O)N[C@H](Cc1ccccc1)C(=O)N(CCCN=C(N)N)CC(=O)N(CCc1c[nH]c2ccccc12)CC(=O)NCC(N)=O)C(C)=O`, the EC50 on Melanocortin receptor 3 [1] was 6310 nM; at Melanocortin receptor 4 [2], 794 nM. Further, the IC50 at Melanocortin receptor 3 [4] was 3980 nM; at Melanocortin receptor 4 [5], 1000 nM; at Melanocortin receptor 5 [6], 2000 nM.
Turning to `CCCC[C@H](NC(C)=O)C(=O)NCC(=O)N(CCCCN)CC(=O)NC(Cc1ccccc1)C(=O)N(CCCNC(=N)N)CC(=O)N(CCc1c[nH]c2ccccc12)CC(=O)NCC(N)=O` (single isomer, unassigned), the EC50 was 3980 nM at Melanocortin receptor 3 [1], 398 nM at Melanocortin receptor 4 [2] and 1000 nM at Melanocortin receptor 5 [3]. Moreover, the IC50 at Melanocortin receptor 3 [4] was 3980 nM; on Melanocortin receptor 4 [5] it was 501 nM; at Melanocortin receptor 5 [6] it was 1580 nM.
On to `CCCCN(CC(=O)NCC(=O)N[C@@H](CCCCN)C(=O)N[C@H](Cc1ccccc1)C(=O)N[C@@H](CCCN=C(N)N)C(=O)N[C@@H](Cc1c[nH]c2ccccc12)C(=O)NCC(N)=O)C(C)=O`, for which the EC50 at Melanocortin receptor 3 [1] is 25.1 nM; on Melanocortin receptor 4 [2] it was 2.51 nM; at Melanocortin receptor 5 [3], 794 nM. In addition, the IC50 on Melanocortin receptor 3 [4] is 126 nM; on Melanocortin receptor 4 [5], 20 nM.
For `CCCC[C@H](NC(C)=O)C(=O)NCC(=O)N[C@@H](CCCCN)C(=O)N[C@H](Cc1ccccc1)C(=O)N(CCCCN=C(N)N)CC(=O)N[C@@H](Cc1c[nH]c2ccccc12)C(=O)NCC(N)=O`, the figures for the EC50 at Melanocortin receptor 4 [2] and at Melanocortin receptor 5 [3] were 251 nM and 63.1 nM, respectively. Also, the IC50 was 3980 nM on Melanocortin receptor 3 [4], 158 nM at Melanocortin receptor 4 [5] and 2000 nM at Melanocortin receptor 5 [6].
As for `CCCC[C@H](NC(C)=O)C(=O)NCC(=O)N[C@@H](CCCCN)C(=O)N[C@H](Cc1ccccc1)C(=O)N[C@@H](CCCNC(=N)N)C(=O)N[C@@H](Cc1c[nH]c2ccccc12)C(=O)NCC(N)=O`, the results for the EC50 on Melanocortin receptor 3 [1], at Melanocortin receptor 4 [2] and at Melanocortin receptor 5 [3] were 7.94 nM, 0.501 nM and 31.6 nM, respectively. Further, the concentration for half-maximal inhibition (IC50) at Melanocortin receptor 3 [4] was 200 nM; at Melanocortin receptor 4 [5], 2.51 nM.

In general, EC50 refers to the concentration needed to bring the measured effect to its halfway point. Read a high EC50 as lower potency in that assay. For orientation: IC50 means the midpoint of a concentration-inhibition curve.
